# Compounds with a hit are over-represented: about 3.6% of the library has one in this group of screens.
# IMP-1 inh-1 – blocks Pseudomonas aeruginosa IMP-1 metallo-beta-lactamase; purified IMP-1, nitrocefin hydrolysis, epi-absorbance fluorescence; inhibition, % at 5.6 µM; 290,000 compounds, 0.45% hits; AID 1556;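 active = inhibition above the mean plus 3 SD of all compounds in the same screening run, cut at about 4.5% in these data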
#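 System: purified recombinant IMP-1 beta-lactamase. Medium: Zinc- and detergent-supplemented HEPES buffer, pH 7.1. Compound: one 5.6 µM dose […]. Schedule: 15 min preincubation plus 25 min reaction at 25 °C. Technique: Epi-absorbance fluorescence, 480 nm excitation, 530 nm emission.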
# PAFAH2 inh – PAFAH2 (human) inhibition; Q99487; recombinant PAFAH2, FP-rhodamine activity probe, fluorescence polarization; inhibition, % at 3.39 µM; 340,000 compounds, 0.99% hits; AID 492956;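 active = inhibition above the mean over all tested compounds plus 3 SD, cut at about 30% in these data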;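 note: inhibitors block probe labeling of enzyme so polarization drops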
# VIM-2 inhibitor – blocks Pseudomonas aeruginosa VIM-2 metallo-beta-lactamase; purified VIM-2, nitrocefin hydrolysis, epi-absorbance fluorescence; inhibition, % at 5.6 µM; 290,000 compounds, 0.89% hits; AID 1527;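 active = inhibition above the mean of all tested compounds plus 3 SD, cutoff set per screening run, cut at about 7.5% in these data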;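 note: red hydrolysis product quenches plate fluorescence so inhibitors raise well fluorescence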
# PAFAH1B2 FP inh – inhibitors of human PAFAH1B2. AID 492953. P68402. inhibition, % at 3.39 µM. recombinant PAFAH1B2, FP-rhodamine activity probe, fluorescence polarization. 340,000 compounds, 1.2% hits;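 active = inhibition above the mean of all tested compounds plus 3 SD, cut at about 24% in these data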
# PAFAH1B3 FP inh – blocks human PAF acetylhydrolase 1B catalytic subunit 3. inhibition, % at 3.39 µM. Q15102. recombinant PAFAH1B3, FP-rhodamine probe, fluorescence polarization. AID 492972. 340,000 compounds, 0.28% hits;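 active = inhibition above the screen-wide average of all tested compounds plus 3 SD, cut at about 25% in these data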
# Target sequence (Q15102 whole entry, looked up): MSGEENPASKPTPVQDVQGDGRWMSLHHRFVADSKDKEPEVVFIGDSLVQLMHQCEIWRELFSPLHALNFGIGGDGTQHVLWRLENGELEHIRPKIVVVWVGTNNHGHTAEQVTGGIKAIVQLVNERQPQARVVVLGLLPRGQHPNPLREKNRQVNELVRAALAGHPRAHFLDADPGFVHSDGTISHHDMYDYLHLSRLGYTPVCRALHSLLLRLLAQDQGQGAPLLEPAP
# pPAFAH FP inh – pPAFAH (human) enzyme inhibition. Q13093. recombinant pPAFAH, FP-rhodamine probe fluorescence polarization. inhibition, % at 3.39 µM. 330,000 compounds, 1.5% hits;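 active = inhibition above the mean inhibition across the screen plus 3 SD, cut at about 25% in these data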;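 note: inhibitors block binding of the rhodamine activity-based probe so polarization drops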
# Target sequence (Q13093 whole entry, looked up): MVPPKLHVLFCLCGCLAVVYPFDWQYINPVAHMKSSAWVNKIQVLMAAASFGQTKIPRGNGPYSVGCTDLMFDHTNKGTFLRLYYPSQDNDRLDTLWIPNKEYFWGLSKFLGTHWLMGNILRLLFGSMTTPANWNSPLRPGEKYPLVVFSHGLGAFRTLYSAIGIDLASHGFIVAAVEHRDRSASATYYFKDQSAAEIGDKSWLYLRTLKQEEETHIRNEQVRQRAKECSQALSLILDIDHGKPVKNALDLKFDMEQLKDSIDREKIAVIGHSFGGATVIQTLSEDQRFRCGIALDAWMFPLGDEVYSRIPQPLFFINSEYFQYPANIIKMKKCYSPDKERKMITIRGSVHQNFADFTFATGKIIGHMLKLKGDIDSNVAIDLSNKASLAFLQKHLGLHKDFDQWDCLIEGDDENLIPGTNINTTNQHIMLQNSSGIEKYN
# IMP-1 inh-2 – selectivity counter-screen for VIM-2 inhibitors: IMP-1 metallo-beta-lactamase inhibitors; shares compounds with VIM-2 inhibitor; purified IMP-1, nitrocefin hydrolysis, epi-absorbance fluorescence; inhibition, % at 5.6 µM; 1,300 tested, under 10 active; AID 1856; call rule not given here
# VIM-2 FRET ctr – counter-screen for VIM-2 inhibitors: epi-absorbance artifacts via FRET; inhibition, % at 5.6 µM; shares compounds with VIM-2 inhibitor; 1,300 compounds, 23% hits; purified VIM-2, CCF2 FRET substrate hydrolysis; AID 1857;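 active = inhibition above the mean of all tested compounds plus 3 SD, cut at about 19% in these data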
# TEM-1 counter – TEM-1 inhibition, counter-screen for VIM-2 inhibitors | shares compounds with VIM-2 inhibitor | Purified TEM-1, nitrocefin hydrolysis, epi-absorbance fluorescence | inhibition, % at 5.6 µM | 1,300 compounds, 3% hits;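 active = inhibition above that campaign's mean inhibition plus 3 SD, cut at about 0.46% in these data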
# VIM-2 confirm 2 – confirmation of P. aeruginosa VIM-2 metallo-beta-lactamase inhibitors | shares compounds with VIM-2 inhibitor | purified VIM-2, nitrocefin hydrolysis, epi-absorbance | inhibition, % at 5.6 µM | 1,300 compounds, 96% hits | AID 2187;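 active = inhibition of the VIM-2 beta-lactamase enzyme above about 11% from the earlier first-round screen, limit read from the data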
# Numbers stand for hits; . = inactive; / = not tested or not shown.
SMILES,IMP-1 inh-1,PAFAH2 inh,VIM-2 inhibitor,PAFAH1B2 FP inh,PAFAH1B3 FP inh,pPAFAH FP inh,IMP-1 inh-2,VIM-2 FRET ctr,TEM-1 counter,VIM-2 confirm 2
CN1CCN(CC(=O)Nc2c(C(=O)C3CC3)oc3ccccc23)CC1,.,.,21,.,.,.,.,.,.,36
CCc1cc(=O)oc2c(C)c(OCC(=O)NC3CC(C)(C)NC(C)(C)C3)ccc12,.,.,14,.,.,.,.,.,.,22
COC(=O)Cn1ncc(N2CC(C)OC(C)C2)c(Cl)c1=O (configuration not stated),.,.,.,.,.,.,/,/,/,/
COc1ccc2nc(N3C(=O)CC(Cc4ccc(C)cc4)C3=O)sc2c1 (configuration not stated),.,.,.,.,.,.,/,/,/,/
O=C(N/N=C\c1ccccc1F)c1ccc(-c2ccccc2)cc1,.,.,.,.,.,/,/,/,/,/
C=CCNC(=O)c1onc(CSc2ccccc2)c1C(=O)NCC=C,/,.,/,.,.,.,/,/,/,/
Cc1c(OCC(=O)NCC(O)c2ccccc2)ccc2c(-c3ccccc3)cc(=O)oc12 (configuration not stated),.,.,13,.,.,.,.,.,.,26
Cc1nn(C(C)C(=O)N2CCCC2)c(=O)c2nn(-c3ccccc3)c(C)c12 (configuration not stated),.,.,.,.,.,.,/,/,/,/
CCSc1ccc2nnc(-c3cccs3)n2n1,.,.,17,.,.,.,.,.,.,28
N#Cc1nc(-c2ccc(F)cc2)oc1N1CCC(C(N)=O)CC1,.,.,.,.,.,.,/,/,/,/
O=C(COc1ccc2c3c(c(=O)oc2c1)CCCC3)NCc1ccncc1,.,.,35,.,.,.,.,.,3.2,47
CC(Oc1ccc2c3c(c(=O)oc2c1)CCCC3)C(=O)NCc1ccncc1 (configuration not stated),.,.,25,.,.,.,.,.,.,38
COc1cc(OC)c2nc(C)c3c(c2c1)N(c1ccc(O)cc1)CC3,.,.,57,.,.,.,.,.,.,69
Cc1nn(CC(=O)NCCCN2CCC(N3CCCCC3)CC2)c(=O)c2cc(-c3ccccc3)nn12,.,.,22,.,.,.,.,.,.,37
c1ccc(CN2CCN(CCCNc3ccc4nnc(-c5ccccc5)n4n3)CC2)cc1,.,.,62,.,.,.,.,.,0.8,76
CC(NC(=O)C12CC3CC(CC(O)(C3)C1)C2)c1ccc(Cl)cc1Cl (configuration not stated),.,.,.,.,.,.,/,/,/,/
CCOC(=O)c1ccccc1NC(=O)COC(=O)c1ccc(C)c(S(=O)(=O)N2CCOCC2)c1,.,.,.,.,.,.,/,/,/,/
CN(C)S(=O)(=O)c1cccc(NC(=S)N/N=C/c2cccc(O)c2)c1,.,.,18,.,.,.,.,.,.,14
O=C(NC1CCCC1)C1=COCCO1,.,.,.,.,.,.,/,/,/,/
CSc1cccc(NC(=O)CN(C)S(=O)(=O)c2cnc[nH]2)c1,.,.,.,.,.,.,/,/,/,/
O=C1C(=Cc2ccco2)C(=O)c2ccccc21,.,.,31,.,.,28,.,.,.,.
CC(=O)OCC(=O)Nc1ccc(SC(F)F)cc1,.,.,.,.,.,.,/,/,/,/
Cc1cc(NCCCn2ccnc2)n2nc(-c3ccc(Cl)cc3)cc2n1,.,.,38,.,.,.,.,.,.,47
CC1=C(C(=O)O)N2C(=O)C(NC(=O)c3nn(C)cc3[N+](=O)[O-])C2SC1 (configuration not stated),.,/,15,/,/,.,.,33,.,21
S=c1[nH]nc(CSCc2ccccc2Cl)n1C1CCCCC1,.,.,.,.,.,/,/,/,/,/
SMILES,IMP-1 inh-1,PAFAH2 inh,VIM-2 inhibitor,PAFAH1B2 FP inh,PAFAH1B3 FP inh,pPAFAH FP inh,IMP-1 inh-2,VIM-2 FRET ctr,TEM-1 counter,VIM-2 confirm 2
Cc1ccc(-c2ccc(/C=N/n3cnnc3)o2)cc1Cl,.,.,21,.,.,.,.,.,.,45
Cc1[nH]c2ccc(-c3n[nH]c(=S)n3-c3ccccc3)cc2c1C,.,.,.,.,.,.,/,/,/,/
Cc1cc(NCCCn2ccnc2)n2nc(-c3ccc(F)cc3)cc2n1,.,.,41,.,.,.,.,.,3.0,67
CCCNC(=O)C1CC(=O)N(c2ccc(OCc3ccc(F)cc3)cc2)C1 (configuration not stated),.,.,.,.,.,.,/,/,/,/
O=C(COc1ccc2c3c(c(=O)oc2c1)CCC3)NCC(O)c1ccccc1 (configuration not stated),.,.,14,.,.,.,.,.,.,23
Cc1cccc(-c2cc3nc(C)c(C)c(NCCCn4ccnc4)n3n2)c1,.,.,35,.,.,.,.,.,.,49
CN(C)c1cccc(C(=O)OCc2cc(=O)oc3cc(O)ccc23)c1,.,.,32,.,.,.,.,34,.,27
CC(C)(C)N(Cc1ccccc1)C(=O)COC(=O)c1ccc(S(=O)(=O)N2CCOCC2)cc1,/,.,/,.,.,.,/,/,/,/
c1ccc(CNc2c3ccccc3nc3ccccc23)cc1,.,.,22,.,.,.,.,.,.,32
O=C(CCCN1C(=O)c2cccc3cccc(c23)C1=O)NC1CCS(=O)(=O)C1 (configuration not stated),.,.,15,.,.,.,.,.,.,22
Clc1cccc(-c2ccc(/C=N/n3cnnc3)o2)c1,.,.,19,.,.,.,.,.,1.9,33
CCC(=O)OC1(C)C(=O)C=C2C=C(CCCC(=O)OC)OC=C2C1=O (configuration not stated),/,.,/,.,.,.,/,/,/,/
Cc1cccc(NC(=O)CSCC(=O)N2CCN(Cc3ccc4c(c3)OCO4)CC2)c1,/,.,/,.,.,.,/,/,/,/
CN1C(=O)c2cccc3c(S(=O)(=O)Nc4ccccc4F)ccc1c23,.,.,.,.,.,.,/,/,/,/
CC1(C)CC(=O)c2cnc(N)nc2C1,.,.,.,.,.,.,/,/,/,/
Cc1ccc(-c2ccc(/C=N/n3cnnc3)o2)cc1,.,.,.,.,.,.,/,/,/,/
COc1cc(Oc2nc(C(F)(F)F)nc3ccccc23)ccc1C=O,.,.,14,.,.,.,.,.,.,24
COc1ccccc1/C(C)=N/NC(=S)NCc1ccccc1,.,.,.,.,.,.,/,/,/,/
